Assay results from different studies.
Protocols differ between the studies behind these lines.
Target: NUAK family SNF1-like kinase 1 (NUAK1, Homo sapiens, UniProt O60285)
Residues used in one study (O60285 1-661): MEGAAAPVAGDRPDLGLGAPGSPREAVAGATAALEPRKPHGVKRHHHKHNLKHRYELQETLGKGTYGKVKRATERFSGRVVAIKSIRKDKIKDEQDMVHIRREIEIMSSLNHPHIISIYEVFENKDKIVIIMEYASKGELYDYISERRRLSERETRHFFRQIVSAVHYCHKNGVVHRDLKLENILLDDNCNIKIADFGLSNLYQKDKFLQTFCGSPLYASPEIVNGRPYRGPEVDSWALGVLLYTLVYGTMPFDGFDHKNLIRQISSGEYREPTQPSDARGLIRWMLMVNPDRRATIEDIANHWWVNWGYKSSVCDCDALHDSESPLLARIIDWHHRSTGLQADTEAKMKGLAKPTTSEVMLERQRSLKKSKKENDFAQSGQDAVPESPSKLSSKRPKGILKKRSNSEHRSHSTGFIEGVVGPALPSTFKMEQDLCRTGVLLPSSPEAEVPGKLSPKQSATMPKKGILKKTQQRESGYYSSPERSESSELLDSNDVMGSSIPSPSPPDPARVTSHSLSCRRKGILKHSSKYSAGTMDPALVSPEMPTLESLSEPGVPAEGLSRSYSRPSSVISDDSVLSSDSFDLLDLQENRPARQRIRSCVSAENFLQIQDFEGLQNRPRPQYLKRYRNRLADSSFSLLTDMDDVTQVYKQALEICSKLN

C#Cc1n[nH]c2c(-c3cn([C@@H](C)c4ccccn4)c(=O)[nH]c3=O)cc(F)cc12 — inhibition (enzyme activity, inhibitor; 0.1 µM): 3.3%
CC(C)(C)c1cc(C=C(C#N)C#N)cc(Br)c1O — remaining activity (enzyme activity, inhibitor; 0.5 µM): 95.4%
COc1ncccc1-c1cnn2ccc(N3CCN(C(=O)OC(C)C)CC3)nc12 — remaining binding (binding, competition with immobilised ligand; 1 µM): 65%
C#Cc1n[nH]c2c(-c3cn([C@@H](C)c4ccccc4)c(=O)[nH]c3=O)cc(F)cc12 — inhibition (enzyme activity, inhibitor; 0.1 µM): 0.4%
Cn1cc(-c2cccc(N3CCc4c(sc5c4CC(C)(C)C5)C3=O)c2CO)cc(Nc2ccncn2)c1=O — inhibition (enzyme activity, inhibitor; 1 µM): 14%
O=c1[nH]c2ccccc2n1C1CCN(Cc2ccc(-c3[nH]c4cc5ncnc5cc4nc3-c3ccccc3)cc2)CC1 — remaining signal (cell-free assay; 0.5 µM): 103%
Cn1cc(-c2cc(F)cc(N3CCn4c(cc5c4CCCC5)C3=O)c2CO)cc(Nc2ccc(N3CCN(C4COC4)CC3)cn2)c1=O — inhibition (enzyme activity, inhibitor; 0.1 µM): 17%
N#CC1(c2ccccn2)CCN(Cc2cc(C(=O)O)c(=O)n3ccccc23)CC1 — remaining binding (cell-free assay, competition with immobilised ligand; 1 µM): 98%
Cc1nn(C)cc1-c1nc2c(N3CCN(Cc4ccc(Cl)cc4)CC3)c(Cl)cnc2[nH]1 — remaining binding (binding, competition with immobilised ligand; 1 µM): 9.6%
Cn1cncc1[C@](O)(COc1ccc(C#N)cc1-c1ccc(OC(F)(F)F)cc1)c1ccc(C#N)cc1 — remaining binding (cell-free assay, competition with immobilised ligand; 1 µM): 81%
Nc1ncc(-c2nc(N3CCOCC3)nc(N3CCOCC3)n2)c(C(F)F)n1 — remaining binding (binding, competition with immobilised ligand; 10 µM): 94%
